# Measured values reported in ChEMBL document CHEMBL1629668, “Activity of anidulafungin in a murine model of Candida krusei infection: evaluation of mortality and disease burden by quantitative tissue cultures and measurement of serum (1,3)-beta-D-glucan levels” (2009).
# The source made the active and inactive calls. Numbered stars: 1 amine (or outer) side, 2 acyl side, 3 side chain; on linkers, the order of the positions; unused ones are H or OH. Bridge positions count the residues as written; N and C are the ends. Square brackets hold non-standard residues; d marks the D form. Peptide text beside a SMILES is read from it. * marks the point of attachment. pTerphenylCO(4''-OnC5H11) = CCCCCOc1ccc(-c2ccc(-c3ccc(C(=O)*)cc3)cc2)cc1; Orn(4R-OH,5R-OH) = O=C([C@H](C[C@@H](O)[C@@H](O)N[*:3])N[*:1])[*:2]; hTyr(3S-OH,4S-OH) = N[C@H](C(=O)O)[C@H](O)[C@@H](O)c1ccc(O)cc1; Pro(3S-OH,4S-Me) = C[C@H]1CN[C@H](C(=O)O)[C@H]1O; Hyp = O=C(O)[C@@H]1C[C@@H](O)CN1
# Legend:
# [1] = tested on: Pichia kudriavzevii; assay: Antimicrobial activity against Candida krusei LMR 39-14 by M27-A3 microdilution method; type: functional
# [2] = tested on: Pichia kudriavzevii; assay: Antimicrobial activity against Candida krusei LMR 39-14 infected in immunosuppressed CF-1 mouse assessed as decrease in kidney bacterial burden at 40 mg/kg, ip administered once daily for 5 days measured after 5 days (Rvb= 6.66); type: functional; details: route intraperitoneal
# [3] = tested on: Pichia kudriavzevii; assay: Antimicrobial activity against Candida krusei LMR 39-14 infected in immunosuppressed CF-1 mouse assessed as increased survival of mouse at 40 mg/kg, ip administered once daily for 5 days relative to control; type: functional, organism-based; design: dose 40 mg/kg
# Outline: (§1)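 Same immunosuppressed CF-1 model: 5-FU 200 mg/kg i.p. on day −3, dexamethasone 4 mg/kg s.c. on day 0, i.v. tail inoculation of 1.3×10^7 to 1.5×10^7 CFU. Treatment i.p. q24h for 5 days with saline placebo. Fifteen mice per group observed for survival; run in duplicate with data pooled; Kaplan-Meier estimates compared by log-rank test.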
# [4] = tested on: Pichia kudriavzevii; assay: Antimicrobial activity against Candida krusei LMR 39-14 infected in immunosuppressed CF-1 mouse assessed as serum 1,3-beta-D-glucan level at 40 mg/kg, ip administered once daily for 5 days measured after 10 days (Rvb= 5.22); type: functional; details: route intraperitoneal
# Outline: (§2)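 Serum (1,3)-β-D-glucan in immunosuppressed CF-1 mice (5-FU 200 mg/kg i.p. day −3, dexamethasone 4 mg/kg s.c. day 0) infected i.v. with 1.3×10^7 to 1.5×10^7 CFU. Mice dosed i.p. q24h for 5 days with saline placebo. Blood taken from five mice per group on day 5 or 10 post-inoculation and assayed with the Fungitell kit (threshold 31 pg/ml). Groups compared by Kruskal-Wallis; duplicate runs pooled.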
# [5] = tested on: Pichia kudriavzevii; assay: Antimicrobial activity against Candida krusei LMR 39-14 infected in immunosuppressed CF-1 mouse assessed as serum 1,3-beta-D-glucan level at 40 mg/kg, ip administered once daily for 5 days measured after 5 days (Rvb= 6.66); type: functional; details: route intraperitoneal; outline: as §2
# [6] = tested on: Pichia kudriavzevii; assay: Antimicrobial activity against Candida krusei LMR 39-14 infected in immunosuppressed CF-1 mouse assessed as decrease in kidney […] burden at 40 mg/kg, ip administered once daily for 5 days measured after 10 days (Rvb= 5.22); type: functional; details: route intraperitoneal
# [7] = tested on: Pichia kudriavzevii; assay: Antimicrobial activity against Candida krusei LMR 39-14 infected in immunosuppressed CF-1 mouse assessed as decrease in kidney bacterial burden at 1 mg/kg, ip administered once daily for 5 days measured after 10 days (Rvb= 5.22); type: functional; details: route intraperitoneal
# Outline: (§3)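 C. krusei clinical bloodstream isolate given IV by tail vein at 1.3×10^7 to 1.5×10^7 CFU/mouse, with inoculum confirmed by plating. Mice immunosuppressed with 5-FU 200 mg/kg i.p. 3 days before and dexamethasone 4 mg/kg s.c. on the day of infection. Treatment i.p. q24h for 5 days. Five mice/group killed day 5 or day 10. Both kidneys homogenized and plated on Sabouraud agar for 48 h; log10 CFU/g; detection limit 40 CFU/g; ANOVA; duplicate runs pooled.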
# [8] = tested on: Pichia kudriavzevii; assay: Antimicrobial activity against Candida krusei LMR 39-14 infected in immunosuppressed CF-1 mouse assessed as decrease in kidney bacterial burden at 1 mg/kg, ip administered once daily for 5 days measured after 5 days (Rvb= 6.66); type: functional; details: route intraperitoneal; outline: as §3
# [9] = tested on: Pichia kudriavzevii; assay: Antimicrobial activity against Candida krusei LMR 39-14 infected in immunosuppressed CF-1 mouse assessed as serum 1,3-beta-D-glucan level at 1 mg/kg, ip administered once daily for 5 days measured after 5 days (Rvb= 6.66); type: functional; details: route intraperitoneal
# [10] = tested on: Pichia kudriavzevii; assay: Antimicrobial activity against Candida krusei LMR 39-14 infected in immunosuppressed CF-1 mouse assessed as serum 1,3-beta-D-glucan level at 1 mg/kg, ip administered once daily for 5 days measured after 10 days (Rvb= 5.22); type: functional; details: route intraperitoneal
# [11] = tested on: Pichia kudriavzevii; assay: Antimicrobial activity against Candida krusei LMR 39-14 infected in immunosuppressed CF-1 mouse assessed as increased survival of mouse at 1 mg/kg, ip administered once daily for 5 days relative to control; type: functional, organism-based; design: dose 1 mg/kg
# Outline: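 Immunosuppression used 5-FU 200 mg/kg i.p. on day −3 and dexamethasone 4 mg/kg s.c. on day 0. C. krusei bloodstream isolate was given IV via tail vein at 1.3×10^7 to 1.5×10^7 CFU. Drug i.p. q24h for 5 days, saline placebo. Fifteen mice/group per run followed for survival; experiment in duplicate, pooled. Kaplan-Meier estimates compared by log-rank test.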
# [12] = tested on: Pichia kudriavzevii; assay: Antimicrobial activity against Candida krusei LMR 39-14 infected in immunosuppressed CF-1 mouse assessed as serum 1,3-beta-D-glucan level at 20 mg/kg, ip administered once daily for 5 days measured after 5 days (Rvb= 5.22); type: functional; details: route intraperitoneal; outline: as §2
# [13] = tested on: Pichia kudriavzevii; assay: Antimicrobial activity against Candida krusei LMR 39-14 infected in immunosuppressed CF-1 mouse assessed as decrease in kidney bacterial burden at 10 mg/kg, ip administered once daily for 5 days measured after 5 days (Rvb= 6.66); type: functional; details: route intraperitoneal
# [14] = tested on: Pichia kudriavzevii; assay: Antimicrobial activity against Candida krusei LMR 39-14 infected in immunosuppressed CF-1 mouse assessed as serum 1,3-beta-D-glucan level at 20 mg/kg, ip administered once daily for 5 days measured after 10 days (Rvb= 5.22); type: functional; details: route intraperitoneal; outline: as §2
# [15] = tested on: Pichia kudriavzevii; assay: Antimicrobial activity against Candida krusei LMR 39-14 infected in immunosuppressed CF-1 mouse assessed as decrease in kidney bacterial burden at 20 mg/kg, ip administered once daily for 5 days measured after 10 days (Rvb= 5.22); type: functional; details: route intraperitoneal
# [16] = tested on: Pichia kudriavzevii; assay: Antimicrobial activity against Candida krusei LMR 39-14 infected in immunosuppressed CF-1 mouse assessed as increased survival of mouse at 20 mg/kg, ip administered once daily for 5 days relative to control; type: functional, organism-based; design: dose 20 mg/kg; outline: as §1
# [17] = tested on: Pichia kudriavzevii; assay: Antimicrobial activity against Candida krusei LMR 39-14 infected in immunosuppressed CF-1 mouse assessed as decrease in kidney bacterial burden at 10 mg/kg, ip administered once daily for 5 days measured after 10 days (Rvb= 5.22); type: functional; details: route intraperitoneal
# [18] = tested on: Pichia kudriavzevii; assay: Antimicrobial activity against Candida krusei LMR 39-14 infected in immunosuppressed CF-1 mouse assessed as increased survival of mouse at 10 mg/kg, ip administered once daily for 5 days relative to control; type: functional, organism-based; design: dose 10 mg/kg; outline: as §1
# [19] = tested on: Pichia kudriavzevii; assay: Antimicrobial activity against Candida krusei LMR 39-14 infected in immunosuppressed CF-1 mouse assessed as serum 1,3-beta-D-glucan level at 10 mg/kg, ip administered once daily for 5 days measured after 10 days (Rvb= 5.22); type: functional; details: route intraperitoneal; outline: as §2
# [20] = tested on: Pichia kudriavzevii; assay: Antimicrobial activity against Candida krusei LMR 39-14 infected in immunosuppressed CF-1 mouse assessed as serum 1,3-beta-D-glucan level at 10 mg/kg, ip administered once daily for 5 days measured after 5 days (Rvb= 6.66); type: functional; details: route intraperitoneal; outline: as §2
# [21] = tested on: Pichia kudriavzevii; assay: Antimicrobial activity against Candida krusei LMR 39-14 infected in immunosuppressed CF-1 mouse assessed as decrease in kidney bacterial burden at 20 mg/kg, ip administered once daily for 5 days measured after 5 days (Rvb= 5.22); type: functional; details: route intraperitoneal
# [22] = tested on: Pichia kudriavzevii; assay: Antimicrobial activity against Candida krusei by […]; type: functional
smiles,measurement,setting,value
OC(Cn1cncn1)(Cn1cncn1)c1ccc(F)cc1F [FLUCONAZOLE],MIC,[1],> 64 µg/mL
same,log10CFU/g,[2],7.01
same,Activity,[3],Active
same,Activity,[4],1292 pg/mL
same,Activity,[5],2714 pg/mL
same,log10CFU/g,[6],4.77
C[C@@H]1[C@H](O)[C@@H](C)/C=C/C=C/C=C/C=C/C=C/C=C/C=C/[C@H](O[C@@H]2O[C@H](C)[C@@H](O)[C@H](N)[C@@H]2O)C[C@@H]2O[C@](O)(C[C@@H](O)C[C@@H](O)[C@H](O)CC[C@@H](O)C[C@@H](O)CC(=O)O[C@H]1C)C[C@H](O)[C@H]2C(=O)O [AMPHOTERICIN B],log10CFU/g,[7],4.96
same,log10CFU/g,[8],5.95
same,Activity,[9],2559 pg/mL
same,Activity,[10],1742 pg/mL
same,Activity,[11],Active
"CCCCCOc1ccc(-c2ccc(-c3ccc(C(=O)N[C@H]4C[C@@H](O)[C@@H](O)NC(=O)[C@@H]5[C@@H](O)[C@@H](C)CN5C(=O)[C@H]([C@@H](C)O)NC(=O)[C@H]([C@H](O)[C@@H](O)c5ccc(O)cc5)NC(=O)[C@@H]5C[C@@H](O)CN5C(=O)[C@H]([C@@H](C)O)NC4=O)cc3)cc2)cc1 [ANIDULAFUNGIN] ({pTerphenylCO(4''-OnC5H11)}-[Orn(4R-OH,5R-OH)]T[Hyp][hTyr(3S-OH,4S-OH)]T[Pro(3S-OH,4S-Me)]; lactam 1-C)",MIC,[1],0.06 µg/mL
same,Activity,[12],351 pg/mL
same,log10CFU/g,[13],4.06
same,Activity,[14],693 pg/mL
same,log10CFU/g,[15],1.59
same,Activity,[16],Active
same,log10CFU/g,[17],0.96
same,Activity,[18],Active
same,Activity,[19],624 pg/mL
same,Activity,[20],256 pg/mL
same,log10CFU/g,[21],3.97
same,MIC90,[22],0.06 µg/mL
